Bioassay records: PubChem, PCMD
In the library only some 1% were active in any assay of this set; here they are far more common.
FXIa inh 1536 = human FXIa protease inhibitors, primary screen, biochemical, 1536-well; Coagulation factor XI (Homo sapiens), P03951; purified FXIa, Boc-Glu-Ala-Arg-AMC fluorogenic substrate; inhibition, % at 5 µM; hit rate 0.14% among 220,000; AID 798, 2007;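 active = inhibition of at least 40%; inactive = inhibition below 40%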;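 also: fluorescence of freed AMC excited at 355 nm; 0% = enzyme without compound and 100% = no enzyme blank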
Target sequence (P03951 19-387 limits assumed): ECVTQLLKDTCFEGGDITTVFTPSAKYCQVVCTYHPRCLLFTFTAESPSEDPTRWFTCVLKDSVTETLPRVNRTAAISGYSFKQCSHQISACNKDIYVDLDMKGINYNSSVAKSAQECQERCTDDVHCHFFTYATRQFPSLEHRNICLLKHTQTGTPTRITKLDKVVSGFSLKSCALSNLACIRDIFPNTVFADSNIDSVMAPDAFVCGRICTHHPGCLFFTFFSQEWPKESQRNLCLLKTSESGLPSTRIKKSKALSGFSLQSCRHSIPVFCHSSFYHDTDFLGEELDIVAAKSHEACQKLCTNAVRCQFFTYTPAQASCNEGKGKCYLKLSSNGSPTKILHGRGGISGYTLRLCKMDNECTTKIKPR
Target sequence (P03951 388-625 limits assumed): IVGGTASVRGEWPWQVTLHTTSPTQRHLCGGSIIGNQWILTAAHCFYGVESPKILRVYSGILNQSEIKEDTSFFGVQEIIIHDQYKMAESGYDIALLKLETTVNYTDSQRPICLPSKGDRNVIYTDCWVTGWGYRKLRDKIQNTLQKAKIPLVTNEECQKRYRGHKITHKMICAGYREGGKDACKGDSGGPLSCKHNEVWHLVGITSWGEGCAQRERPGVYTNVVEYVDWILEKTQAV
Thrombin inh = human alpha-thrombin inhibitors, primary screen, counter-screen for coagulation protease inhibitor project, biochemical, 1536-well, fluorogenic AMC substrate. Prothrombin (Homo sapiens), P00734. Boc-VPR-AMC fluorogenic substrate cleavage. inhibition, % at 5 µM. hit rate 0.26% among 220,000. AID 1046, 2008;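 active = inhibition at or above 40%; inactive = inhibition below 40%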;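 also: 0% = enzyme with no compound and 100% = wells without enzyme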
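Test system: human alpha-thrombin; medium: pH 7.5 Tris-saline with Tween 20; times: reaction at room temperature; signal: AMC fluorescence at 355 nm excitation and 460 nm emission; also added: Boc-VPR-AMC substrate, 15 µM final; dosing: one concentration per compound, 5 µM, with 0.2% DMSO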
hK5 inh = human KLK5 protease inhibitors, primary screen, biochemical, 1536-well | hit rate 0.59% among 210,000 | Kallikrein-5 (Homo sapiens), Q9Y337 | inhibition, % at 5 µM | recombinant hK5, fluorogenic AMC substrate cleavage;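 active = inhibition of 40% or more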;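 also: 0% = enzyme controls without compound and 100% = no-enzyme blanks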
FXIIa inh = human FXIIa protease inhibitors, primary screen, biochemical, 1536-well; Coagulation factor XII (Homo sapiens), P00748; purified FXIIa, Boc-QGR-AMC fluorogenic substrate, 2 h; inhibition, % at 5 µM; hit rate 0.3% among 220,000; in the data active = inhibition above about 40%;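 also: 0% = enzyme with no compound and 100% = blank without enzyme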
* = called active by the depositor; . = no result given.

SMILES	FXIa inh 1536	Thrombin inh	hK5 inh	FXIIa inh
O=c1c(Cl)c(Cl)cnn1Cc1ccc(F)cc1	38.2	21.7	27.9	51.9*
O=C(O)CC(=O)Nc1ccccc1C(=O)O	15.2	0.6	4.6	68.3*
Cc1cc(C)c(S(=O)(=O)c2ccccc2)c(OC(=O)c2ccc(Cl)cc2Cl)n1	0.1	2.2	0.6	7.7
COc1ccc(N2C(N)=C(C#N)C(c3ccsc3)C3=C2CCCC3=O)c(OC)c1 (stereo not given)	18.9	-1.5	-9.4	23.2
O=C(NCc1ccccc1Cl)c1cccc(C(F)(F)F)c1	-2.2	39.9	40.6*	13.5
O=C(CSc1nnc(-c2ccccc2)c(-c2ccccc2)n1)Nc1ncc(Cl)cc1Cl	0.8	-2.0	-3.6	2.7
C/C(=N/NC(=O)CN1CCN(Cc2ccccc2Cl)CC1)c1cccs1	3.1	-0.9	4.0	8.3
O=C1c2cccc3cccc(c23)C(=O)N1/N=C/c1ccc(O)cc1O	1.4	4.2	2.3	7.6
COc1ccc(-c2cc(C(F)(F)F)nc(S(=O)(=O)CCCC(=O)Nc3cccnc3Cl)n2)cc1OC	-2.9	-2.5	-0.7	4.7
CC(=O)/C(=N/Nc1ccccc1C)N1CCOCC1	2.2	3.1	-8.7	20.4
CCOC(=O)N1CCN(c2c(NCc3ccccn3)c(=O)c2=O)CC1	-7.4	-3.9	40.3*	6.1
COc1ccc(C(=O)C2CCCN(C(=O)c3ccoc3C)C2)cc1F (stereo not given)	7.8	2.2	5.7	9.8
COc1ccc(S(=O)(=O)N=C2C=C(C)C(=O)C(C)=C2)cc1	-2.5	0.7	-0.3	16.6
N#CCC(=O)Nc1ccccc1C(=O)O	-5.2	-0.3	-7.1	13.3
Cc1[nH]n(-c2ccc([N+](=O)[O-])cc2)c(=O)c1C=NCCc1c(C)[nH]c2ccccc12	10.4	-4.1	-11.0	1.4
COc1ccc(NS(=O)(=O)c2ccc(NS(=O)(=O)c3ccc(C)cc3)cc2)nn1	-0.3	4.4	64.6*	1.7
COc1ccc(C2=NNC(c3ccco3)=Nc3ccc(F)cc32)cc1	-6.2	-1.3	-4.5	3.5
Nn1c(C2CCCCC2)nc2ccccc2c1=O	58.4*	22.9	39.2	61.5*
CC(C)C(=O)Nc1cc2c(cc1C(=O)c1ccccc1)OCCO2	0.9	0.0	0.8	19.1
Cc1ccc(C(=O)C(NC(=O)c2ccco2)N2CCOCC2)cc1 (stereo not given)	-1.7	14.5	43.6*	-2.3
Cc1noc(C)c1COc1ccc(C(=O)OCC(=O)NC2CCCCC2C)cc1 (stereo not given)	6.4	19.7	42.6*	10.2
Nc1nc(-c2ccc(Cl)cc2)cc(C(F)(F)F)n1	8.8	10.1	41.9*	16.0
O=C(C1CCCCC1)N(Cc1nc2sc3c(c2c(=O)[nH]1)CCCC3)Cc1cccs1	-4.1	-5.0	-26.1	11.7
Cc1ccc(C(=O)NCCNc2ccc(Cl)cc2[N+](=O)[O-])o1	-1.3	-1.8	7.0	59.9*
CC(CO)(CO)NCc1ccc(-c2ccccc2)cc1	0.7	46.5*	39.6	17.7
SMILES	FXIa inh 1536	Thrombin inh	hK5 inh	FXIIa inh
CCOc1ccc(NS(=O)(=O)c2ccc(NC(=S)NC(=O)C(C)C)cc2)cc1	1.0	7.2	52.0*	15.0
COc1cccc(C2=NN(C(=O)CCCC(=O)O)C(c3cccs3)C2)c1 (stereo not given)	-7.1	-4.9	3.4	3.4
COc1ccc2c(c1)C(c1ccc([N+](=O)[O-])cc1)=NNC(c1ccco1)=N2	-2.7	5.5	42.1*	7.6
COc1ccc(NC(=O)CCNS(=O)(=O)c2ccc3c(c2)c(=O)n(C)c(=O)n3C)c(OC)c1	5.3	-2.6	-2.4	10.8
CSc1nc(C=Nc2ccccc2Cl)c(O)n1Cc1cccc(Cl)c1	0.7	-2.3	-3.3	1.3
Cc1ccsc1CNC(=O)c1c(-c2ccccc2)noc1C	-16.8	-8.2	41.7*	1.0
CCOC(=O)Cn1c(=NC(=O)C2CC2)sc2c(C)cc(C)cc21	27.8	17.4	41.1*	29.0
O=C(CSc1c2c(nc3ccccc13)CCCC2)NCc1ccco1	4.6	-2.8	4.7	10.1
Cc1nn(-c2cccc(C(F)(F)F)c2)c(=O)c2noc(C)c12	4.6	-2.3	9.7	5.0
COc1cc(C=O)ccc1Oc1nc(Nc2ccc(F)cc2F)nc(N2CCOCC2)n1	27.2	10.3	62.6*	33.8
CN(CC1CCCO1)S(=O)(=O)c1ccc(C(=O)Nc2ccc3c(c2)OCO3)cc1 (stereo not given)	34.2	5.3	61.2*	28.8
Cc1cccc(C)c1-n1nnnc1C1(Nc2ccccc2)CCCCC1	-12.6	-1.1	-17.5	-0.5
O=P(O)(O)COc1ccccc1P(=O)(c1ccccc1)c1ccccc1	2.4	3.0	1.5	11.3
COc1cc(C(=O)ON=C2C=C(C)C(=O)C(C)=C2)cc(OC)c1OC	-4.8	-3.7	-5.8	90.1*
CC1CN(c2ccc(Cl)cc2[N+](=O)[O-])CCN1S(C)(=O)=O (stereo not given)	-1.7	-11.3	0.7	2.8
O=C(Nc1nccs1)c1cccc(NC(=O)C(F)(F)F)c1	0.0	-4.6	-0.4	1.5
COc1ccccc1C(=O)NNC(=O)c1ccc(Cl)cc1	-0.9	-9.1	-4.6	4.8
COc1ccc(N(CC(=O)Nc2ccccc2SC)S(C)(=O)=O)cc1OC	11.6	0.2	-14.9	44.5*
Cc1nn(-c2ccccc2)c(C)c1/C=C/C(=O)OCC(=O)N(C)C1CCS(=O)(=O)C1 (stereo not given)	-0.7	-3.0	-23.9	-5.5
COC(C[C@H](O)C[C@@H](O)[C@H](C)OCc1ccccc1)OC	25.7	-2.6	16.6	46.3*
O=C(NC1CCCc2ccccc21)C1CCN(S(=O)(=O)c2ccccc2)CC1 (stereo not given)	9.8	17.6	7.0	19.1
COc1cc(OC)cc(-c2n[nH]c(=S)n2-c2ccc3c(c2)OCCO3)c1	35.0	40.9*	16.3	.
Cc1ccccc1NNC(=O)C(=O)NNc1ccccc1C	16.1	18.0	50.2*	34.3
COc1ccc(NCc2ccc([N+](=O)[O-])s2)c(OC)c1	9.2	-3.7	-14.3	22.6
O=C(CSc1ncn[nH]1)NCCC(c1ccccc1)c1ccccc1	-0.1	4.4	-0.1	18.7
SMILES	FXIa inh 1536	Thrombin inh	hK5 inh	FXIIa inh
N#Cc1c(NC(=O)CSc2nnnn2C2CCCC2)sc2c1CCCC2	2.6	-6.5	-15.1	-5.5
CCOC(=O)c1[nH]c2ccccc2c1NC(=S)Nc1ccccc1	6.1	43.0*	-9.1	14.7
CCOc1cc(C)nc(NCCc2ccc(OC)c(OC)c2)n1	-3.2	-3.4	1.5	6.4
COc1ccc(S(=O)(=O)NC(CCSC)C(=O)NC2CCCCC2)cc1 (stereo not given)	27.1	23.2	41.3*	33.6
Cc1cccc(-n2c(=S)[nH]c3c(oc4ccccc43)c2=O)c1	11.4	10.6	18.3	10.7
COc1cccc(CNC(=O)Cn2ncc3c(=O)oc4ccccc4c32)c1	1.3	-5.2	3.2	9.0
CCN(CC)CCN1C(=O)c2ccccc2NC1c1ccccc1F (stereo not given)	13.3	24.6	41.4*	15.7
O=C(COc1cc(Cl)c(Cl)cc1Cl)N1CCN(c2ccccn2)CC1	31.6	53.9*	23.9	29.1
COC(=O)C1CC(=O)c2ccsc2C1 (stereo not given)	-1.4	49.4*	29.8	9.5
